Screens: PubChem, several laboratories
Apaf-1 inh: human Apaf-1 inhibition | AID 489030 | inhibition, % at 20 µM | reconstituted apoptosome caspase-3 activity, DEVD-Rh110 fluorescence | actives 0.71% (n = 330,000); active = inhibition of at least 40% at 20 µM
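Material: reconstituted apoptosome with Apaf-1, cytochrome c, caspase-9, procaspase-3, dATP; medium: pH 7.5 Hepes buffer with CHAPS, BSA, DTT; also added: cytochrome c and DEVD-Rh110 substrate; timing: 30 min plus 50 min, RT; signal: Rh110 fluorescence intensity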
PAFAH1B3 inh: inhibitors of human PAFAH1B3 | recombinant PAFAH1B3, FP-rhodamine probe, fluorescence polarization | AID 492972 | actives 0.28% (n = 340,000) | inhibition, % at 3.39 µM;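 active = inhibition above the screen-wide average of all tested compounds plus 3 SD, cut at about 25% in these data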
Target sequence (Q15102 whole entry, looked up): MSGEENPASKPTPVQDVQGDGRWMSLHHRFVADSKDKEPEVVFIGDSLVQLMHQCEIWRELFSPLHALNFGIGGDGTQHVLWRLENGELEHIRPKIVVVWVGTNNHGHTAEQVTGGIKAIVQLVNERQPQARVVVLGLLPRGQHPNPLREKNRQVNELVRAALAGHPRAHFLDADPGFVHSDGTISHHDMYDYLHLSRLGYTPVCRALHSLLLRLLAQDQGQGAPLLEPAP
PAFAH2 FP inh: PAFAH2 (human) inhibition; Q99487; recombinant PAFAH2, FP-rhodamine activity probe, fluorescence polarization; inhibition, % at 3.39 µM; actives 0.99% (n = 340,000);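 active = inhibition above the mean over all tested compounds plus 3 SD, cut at about 30% in these data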;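 note: inhibitors block probe labeling of enzyme so polarization drops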
pPAFAH inh: pPAFAH (human) enzyme inhibition | inhibition, % at 3.39 µM | actives 1.5% (n = 330,000) | Q13093 | recombinant pPAFAH, FP-rhodamine probe fluorescence polarization;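 active = inhibition above the mean inhibition across the screen plus 3 SD, cut at about 25% in these data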;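 note: inhibitors block binding of the rhodamine activity-based probe so polarization drops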
PAFAH1B2 inh: PAFAH1B2 (human) inhibition. recombinant PAFAH1B2, FP-rhodamine activity probe, fluorescence polarization. inhibition, % at 3.39 µM. actives 1.2% (n = 340,000);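 active = inhibition above the mean of all tested compounds plus 3 SD, cut at about 24% in these data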
Target sequence (P68402 whole entry, looked up): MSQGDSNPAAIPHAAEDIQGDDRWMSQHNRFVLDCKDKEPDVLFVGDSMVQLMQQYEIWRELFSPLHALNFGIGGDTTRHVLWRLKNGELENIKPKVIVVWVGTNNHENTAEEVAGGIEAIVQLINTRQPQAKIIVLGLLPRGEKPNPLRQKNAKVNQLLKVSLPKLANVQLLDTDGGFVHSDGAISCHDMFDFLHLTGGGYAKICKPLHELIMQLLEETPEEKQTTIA
pPAFAH FP conf: confirmation of human plasma PAF acetylhydrolase (pPAFAH) inhibitors; shares compounds with pPAFAH inh; recombinant pPAFAH, FP-Rh probe fluorescence polarization; inhibition, % at 3.39 µM; actives 72% (n = 2,300); AID 463230;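 active = mean inhibition of the triplicate above the hit cutoff set for the earlier primary screen, cut at about 25% in these data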
Numbers stand for hits; i = inactive; nt = no result given. Compounds with a hit are over-represented: about 3.1% of the library has one in this group of screens.

SMILES | Apaf-1 inh | PAFAH1B3 inh | PAFAH2 FP inh | pPAFAH inh | PAFAH1B2 inh | pPAFAH FP conf
O=C(Cc1ccc(Cl)cc1)OCc1nnc(-c2ccccc2)o1 | i | i | i | i | i | nt
N#Cc1ccc(C(=O)OCC(=O)NC2CCCC2)cc1 | i | i | i | i | i | nt
COc1cccc(-c2nc(-c3ccc4c(c3)-c3ccccc3S4(=O)=O)c(-c3ccccc3)[nH]2)c1OC | i | i | i | i | i | nt
Oc1ccc(-c2csc(Nc3cccc4ccccc34)n2)cc1O | i | i | i | 72 | i | 66
Cn1c(SCC(=O)N2CC(=O)Nc3ccccc32)nnc1C(F)(F)F | i | i | i | nt | i | nt
O=C(COC(=O)c1ccc(NS(=O)(=O)c2cccs2)cc1)NCc1ccco1 | i | i | 40 | 42 | i | 29
Oc1ccccc1-c1nc2c3ccccc3c3ccccc3c2[nH]1 | nt | 43 | 59 | 45 | 27 | 27
O=C(NCCc1ccc2c(c1)OCCO2)c1cccc(S(=O)(=O)N2CCCC2)c1 | i | i | i | 36 | i | i
CCOc1ccc(-c2ccc(/C=C3/C(=N)N4C(C)=CSC4=NC3=O)o2)c([N+](=O)[O-])c1 | i | i | i | 45 | i | 37
C[C@H]1COC(=O)[C@H](Cc2ccc(F)cc2)CC/C=C/C[C@@H](CC(=O)N[C@@H](CO)Cc2ccccc2)C(=O)N1 | i | i | i | i | i | nt
CCOC(=O)C1(C)C=C(Nc2ccc(O)cc2)C(=O)N1c1ccc(O)cc1 (stereo not drawn) | i | i | i | 70 | i | i
COc1cccc(OCc2cc(/C=N/Nc3ccc(C(=O)O)cc3)ccc2OC)c1 | i | i | i | 39 | i | 65
Cc1c(Cl)cccc1NS(=O)(=O)c1ccc2c(c1)C1C=CCC1C(c1ccc(C(=O)O)cc1)N2 (stereo not drawn) | i | 37 | 60 | 92 | 30 | 88
CCN(CC)CCCn1c2c(c(SCC(=O)Nc3ccccc3Cl)nc1=O)CCC2 | i | i | i | i | i | nt
COc1cc(Br)c(S(=O)(=O)Nc2c(C)n(C)n(-c3ccccc3)c2=O)cc1OC | i | i | i | i | i | nt
O=C(N/N=C/c1ccc(Sc2ccccn2)o1)c1cc2ccccc2cc1O | i | i | i | 52 | i | 56
CCOC(=O)C1CCN(Cc2ccc(OCc3ccccc3)c(OC)c2)CC1 | i | i | i | 72 | i | i
COCCn1c(CCC(=O)O)ccc1-c1cccs1 | i | i | i | i | i | nt
CCc1ccc(-c2cc(C)no2)cc1S(=O)(=O)N1CCN(c2ccc(F)cc2)CC1 | i | i | i | i | i | nt
O=C(CN1C(=O)NC2(CCCCC2)C1=O)N1CCN(S(=O)(=O)c2ccc(F)c(F)c2F)CC1 | i | i | i | nt | i | nt
Cc1ccnc(Nc2nc(-c3ccc(O)c(O)c3)cs2)c1 | i | i | i | 41 | i | 30
O=C(Nc1ccc(Oc2ccccc2)cc1)C1CCN(c2c3c(nc4ncnn24)CCC3)CC1 | 41 | i | i | 76 | i | 75
Cc1c(O)ccc(/C=N/Nc2nc(-c3cccnc3)nc3ccccc23)c1O | i | 30 | i | 42 | i | 46
O=C(Nc1cccc(S(=O)(=O)Nc2ccc(Cl)cc2)c1)c1ccc(Cl)nc1 | i | i | i | 41 | i | 34
CCCCN(C(=O)c1c(CC)noc1C)c1c(N)n(CCCC)c(=O)[nH]c1=O | i | i | i | i | i | nt
SMILES | Apaf-1 inh | PAFAH1B3 inh | PAFAH2 FP inh | pPAFAH inh | PAFAH1B2 inh | pPAFAH FP conf
CC(NC(=O)c1cc(S(=O)(=O)N2CCCC2)cn1C)c1ccccc1 (stereo not drawn) | i | i | i | i | i | nt
Cc1ccccc1S(=O)(=O)Cc1ccc(C(=O)NCc2ccco2)o1 | i | i | i | i | i | nt
O=C(CC1Nc2ccccc2NC1=O)Nc1cc(Cl)cc(Cl)c1 (stereo not drawn) | i | i | i | i | i | nt
O=C1CSC(c2cccc([N+](=O)[O-])c2)N1c1c(F)cccc1F (stereo not drawn) | i | i | i | i | i | nt
O=C(c1cccc(NS(=O)(=O)c2ccc(F)c(F)c2)c1)N1CCCCC1 | i | i | i | nt | i | nt
Cc1ccc(NC(=S)Nc2nc(CC(=O)Nc3ccccc3)cs2)cc1 | i | i | i | i | i | nt
O=C(O)c1cccc2c(-c3ccccc3)c(-c3ccccc3)[nH]c12 | i | i | i | 52 | 48 | 46
